Several values for one entry are separate records, joined by “and”; a condition that tells them apart may be missing. Identical values can stand only once.
Test system: HEK-293T
Experiment: Multiplex assay against HEK293T
Assay type: toxicity, cell-based
Settings: human, number of replicates 2
Outline: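 Hoechst33342, BioTracker Green Microtubule Cytoskeleton Dye, MitoTracker Red and Annexin V Alexa Fluor 680 were added to live cells at seeding, and imaging on a CQ1 microscope at 37°C and 5% CO2 followed compound addition. Gating by CellPathfinder machine learning separated cells into Hoechst high-intensity objects or normal cells, then normal cells into healthy, pyknosed or fragmented nuclei, then pyknosed cells into mitotic or apoptotic. Per cents of healthy-nucleus cells are reported for the tubulin, mitochondrial-mass and membrane-permeability phenotypes.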

[1] = 12 h, 1 µM, compound concentration 1 uM
[2] = 12 h, 10 µM, compound concentration 10 uM
[3] = 24 h, 1 µM, compound concentration 1 uM
[4] = 24 h, 10 µM, compound concentration 10 uM
[5] = 48 h, 1 µM, compound concentration 1 uM
[6] = 48 h, 10 µM, compound concentration 10 uM
[7] = 12 h, 0 µM, compound concentration 0 uM
[8] = 24 h, 0 µM, compound concentration 0 uM
[9] = 48 h, 0 µM, compound concentration 0 uM

## COC(=O)Nc1nc2c(s1)-c1c(c(-c3cccnc3)nn1-c1ccc(C3(N(C)C)CC3)cc1)CC2.Cl.Cl
[1]
  Population Apoptotic (%): 62% and 58%
  Population Fragmented Nuclei (%): 5% and 1%
  Population Healthy Nuclei (%): 82% and 89%
  Population Hoechst High Intensity Objects (%): 11% and 10%
  Population Membrane Permeable-Phenotype (%): 1%
  Population Mitochondria Different-Phenotype (%): 41% and 51%
  Population Mitotic Cells (%): 37% and 41%
  Population Normal (%): 88% and 89%
  Population Pyknosed Nuclei (%): 12% and 9%
  Population Tubulin-Different-Phenotype (%): 75% and 76%
  Total Cell Count: 359 and 348
[2]
  Population Apoptotic (%): 73% and 64%
  Population Fragmented Nuclei (%): 5%
  Population Healthy Nuclei (%): 75% and 82%
  Population Hoechst High Intensity Objects (%): 17% and 10%
  Population Membrane Permeable-Phenotype (%): 3%
  Population Mitochondria Different-Phenotype (%): 66% and 52%
  Population Mitotic Cells (%): 26% and 35%
  Population Normal (%): 82% and 89%
  Population Pyknosed Nuclei (%): 18% and 11%
  Population Tubulin-Different-Phenotype (%): 90% and 87%
  Total Cell Count: 245 and 351
[3]
  Population Apoptotic (%): 66% and 71%
  Population Fragmented Nuclei (%): 4%
  Population Healthy Nuclei (%): 81% and 82%
  Population Hoechst High Intensity Objects (%): 20% and 17%
  Population Membrane Permeable-Phenotype (%): 2% and 1%
  Population Mitochondria Different-Phenotype (%): 43% and 55%
  Population Mitotic Cells (%): 33% and 28%
  Population Normal (%): 79% and 82%
  Population Pyknosed Nuclei (%): 14% and 12%
  Population Tubulin-Different-Phenotype (%): 81% and 85%
  Total Cell Count: 313 and 342
[4]
  Population Apoptotic (%): 67% and 58%
  Population Fragmented Nuclei (%): 8% and 6%
  Population Healthy Nuclei (%): 70% and 78%
  Population Hoechst High Intensity Objects (%): 15% and 18%
  Population Membrane Permeable-Phenotype (%): 4% and 3%
  Population Mitochondria Different-Phenotype (%): 70% and 52%
  Population Mitotic Cells (%): 32% and 41%
  Population Normal (%): 85% and 81%
  Population Pyknosed Nuclei (%): 21% and 14%
  Population Tubulin-Different-Phenotype (%): 86% and 82%
  Total Cell Count: 240 and 296
[5]
  Population Apoptotic (%): 62%
  Population Fragmented Nuclei (%): 11% and 8%
  Population Healthy Nuclei (%): 81% and 80%
  Population Hoechst High Intensity Objects (%): 23% and 25%
  Population Membrane Permeable-Phenotype (%): 1%
  Population Mitochondria Different-Phenotype (%): 19% and 27%
  Population Mitotic Cells (%): 37%
  Population Normal (%): 76% and 74%
  Population Pyknosed Nuclei (%): 6% and 11%
  Population Tubulin-Different-Phenotype (%): 78% and 76%
  Total Cell Count: 490 and 355
[6]
  Population Apoptotic (%): 64% and 60%
  Population Fragmented Nuclei (%): 8% and 11%
  Population Healthy Nuclei (%): 77% and 80%
  Population Hoechst High Intensity Objects (%): 17% and 20%
  Population Membrane Permeable-Phenotype (%): 3% and 2%
  Population Mitochondria Different-Phenotype (%): 45% and 39%
  Population Mitotic Cells (%): 35% and 40%
  Population Normal (%): 82% and 79%
  Population Pyknosed Nuclei (%): 13% and 8%
  Population Tubulin-Different-Phenotype (%): 80% and 77%
  Total Cell Count: 310 and 354

## CS(=O)(=O)c1ccc(C(=O)Nc2cc(F)c(F)c(COc3cc(F)c(Br)cc3CN3CC[C@H](O)C3)c2)c(Cl)c1.O=CO
[1]
  Population Apoptotic (%): 60% and 64%
  Population Mitotic Cells (%): 39% and 35%
  Population Normal (%): 90%
  Total Cell Count: 610 and 577
[2]
  Population Apoptotic (%): 90% and 72%
  Population Mitotic Cells (%): 9% and 27%
  Population Normal (%): 91% and 89%
  Total Cell Count: 406 and 397
[3]
  Population Apoptotic (%): 59% and 58%
  Population Mitotic Cells (%): 40% and 41%
  Population Normal (%): 91% and 92%
  Total Cell Count: 921 and 854
[4]
  Population Apoptotic (%): 91% and 78%
  Population Mitotic Cells (%): 8%
  Population Normal (%): 85% and 83%
  Total Cell Count: 392 and 412
[5]
  Population Apoptotic (%): 23% and 44%
  Population Mitotic Cells (%): 76% and 55%
  Population Normal (%): 90% and 89%
  Total Cell Count: 2126 and 1643
[6]
  Population Apoptotic (%): 90% and 83%
  Population Mitotic Cells (%): 10% and 16%
  Population Normal (%): 80% and 81%
  Total Cell Count: 434 and 464

## COc1cc(C(N)=O)ccc1Nc1ncc2c(n1)N(CCC(C)C)[C@H](C)C(=O)N2C
[7]
  Population Apoptotic (%): 47% and 52%
  Population Fragmented Nuclei (%): 3% and 2%
  Population Healthy Nuclei (%): 86% and 88%
  Population Hoechst High Intensity Objects (%): 2%
  Population Membrane Permeable-Phenotype (%): 4% and 10%
  Population Mitochondria Different-Phenotype (%): 31% and 35%
  Population Mitotic Cells (%): 52% and 47%
  Population Normal (%): 97%
  Population Pyknosed Nuclei (%): 10% and 9%
  Population Tubulin-Different-Phenotype (%): 82% and 95%
  Total Cell Count: 540 and 476
[1]
  Population Apoptotic (%): 62% and 60%
  Population Fragmented Nuclei (%): 1% and 4%
  Population Healthy Nuclei (%): 73% and 75%
  Population Hoechst High Intensity Objects (%): 8% and 7%
  Population Membrane Permeable-Phenotype (%): 2%
  Population Mitochondria Different-Phenotype (%): 38% and 28%
  Population Mitotic Cells (%): 37% and 39%
  Population Normal (%): 91% and 92%
  Population Pyknosed Nuclei (%): 24% and 20%
  Population Tubulin-Different-Phenotype (%): 64% and 58%
  Total Cell Count: 432 and 456
[8]
  Population Apoptotic (%): 67% and 50%
  Population Fragmented Nuclei (%): 4% and 5%
  Population Healthy Nuclei (%): 88%
  Population Hoechst High Intensity Objects (%): 3% and 2%
  Population Membrane Permeable-Phenotype (%): 1% and 2%
  Population Mitochondria Different-Phenotype (%): 44% and 59%
  Population Mitotic Cells (%): 32% and 50%
  Population Normal (%): 96% and 97%
  Population Pyknosed Nuclei (%): 6%
  Population Tubulin-Different-Phenotype (%): 81% and 96%
  Total Cell Count: 464 and 423
[3]
  Population Apoptotic (%): 75% and 68%
  Population Fragmented Nuclei (%): 5%
  Population Healthy Nuclei (%): 69% and 76%
  Population Hoechst High Intensity Objects (%): 8% and 6%
  Population Membrane Permeable-Phenotype (%): 1%
  Population Mitochondria Different-Phenotype (%): 34% and 32%
  Population Mitotic Cells (%): 24% and 31%
  Population Normal (%): 91% and 93%
  Population Pyknosed Nuclei (%): 25% and 18%
  Population Tubulin-Different-Phenotype (%): 38% and 35%
  Total Cell Count: 461 and 420
[9]
  Population Apoptotic (%): 72% and 75%
  Population Fragmented Nuclei (%): 16% and 11%
  Population Healthy Nuclei (%): 78% and 80%
  Population Hoechst High Intensity Objects (%): 3%
  Population Membrane Permeable-Phenotype (%): 1% and 3%
  Population Mitochondria Different-Phenotype (%): 39% and 55%
  Population Mitotic Cells (%): 28% and 24%
  Population Normal (%): 96%
  Population Pyknosed Nuclei (%): 5% and 7%
  Population Tubulin-Different-Phenotype (%): 63% and 89%
  Total Cell Count: 505 and 420
[5]
  Population Apoptotic (%): 72% and 73%
  Population Fragmented Nuclei (%): 8% and 11%
  Population Healthy Nuclei (%): 72% and 76%
  Population Hoechst High Intensity Objects (%): 5% and 4%
  Population Membrane Permeable-Phenotype (%): 1%
  Population Mitochondria Different-Phenotype (%): 14% and 17%
  Population Mitotic Cells (%): 27% and 26%
  Population Normal (%): 94% and 95%
  Population Pyknosed Nuclei (%): 19% and 12%
  Population Tubulin-Different-Phenotype (%): 24% and 20%
  Total Cell Count: 520 and 517

Source: ChEMBL document CHEMBL5303300, “EUbOPEN Chemogenomics Library - Multiplex” (2023)
